Screening results from PubChem BioAssay.
Rows were chosen to be rich in hits. Some 5.8% of all compounds tested hit in one or more screens of this group.
Pf Dd2 inh – P. falciparum Dd2 growth inhibitors, primary screen, SYBR Green fluorescence, single dose replicates; 72 h; active compounds read low; activity change, % at 10 µM; 94,000 compounds, 2.3% hits; AID 1159554, 2015; in the data active = activity change below about -80%; inconclusive = no clear call, values can overlap the other calls
GASC1 inh – inhibitors of GASC-1 (KDM4C) histone demethylase, primary screen, biochemical, single concentration HTS; inhibition, % at 12.5 µM; GST-KDM4C 2-372, H3K9me3 peptide, LANCE TR-FRET; 96,000 compounds, 0.15% hits;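 active = mean replicate inhibition above about 25%, with at least 55% of replicates also reaching it, limit read from the data, passing the limit was not always enough; inconclusive = only one of those two conditions met; inactive = neither condition met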
Target sequence (Q9H3R0 2-372 limits assumed): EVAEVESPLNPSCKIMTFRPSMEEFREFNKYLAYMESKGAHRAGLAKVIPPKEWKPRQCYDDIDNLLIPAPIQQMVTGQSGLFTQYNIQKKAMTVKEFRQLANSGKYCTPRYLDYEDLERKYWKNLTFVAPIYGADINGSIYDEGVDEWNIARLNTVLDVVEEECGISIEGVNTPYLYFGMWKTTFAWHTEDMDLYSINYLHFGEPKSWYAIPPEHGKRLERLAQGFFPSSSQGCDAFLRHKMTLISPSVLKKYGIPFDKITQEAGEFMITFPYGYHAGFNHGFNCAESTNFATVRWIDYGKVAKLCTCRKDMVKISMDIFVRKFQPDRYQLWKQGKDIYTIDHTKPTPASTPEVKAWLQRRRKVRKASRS
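System – N-terminal GST-fused human GASC-1 (KDM4C) fragment, residues 2-372 · Input – enzyme final amount 10 nM · Technique – LANCE TR-FRET, Eu antibody, ULight-streptavidin, EDTA, ex 340 nm, em 618/671 nm · Medium – HEPES buffer, pH 7.5, plus ascorbate · Incubation – enzyme reaction 30 min, then detection 60 min, both room temperature · Reagent – H3K9me3 peptide with Fe(II)/2OG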
T cruzi growth-1 – T. cruzi intracellular proliferation inhibitors, primary screen, cell-based, beta-gal Tulahuen parasites, NIH3T3 host, luminescence | T. cruzi beta-gal in NIH3T3, GalScreen luminescence, 90 h | inhibition, % at 8.34 µM | 77,000 compounds, 5.9% hits | AID 624255, 2012;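 active = mean inhibition above about 93%, with at least 55% of replicates each passing it, limit read from the data, passing the limit was not always enough; inconclusive = only one of those two conditions holds; inactive = neither condition holds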
IDH1 mut inh – inhibitors of IDH1 R132H reductase, primary screen, biochemical, plate reader, single point | Isocitrate dehydrogenase [NADP] cytoplasmic (Homo sapiens), O75874 | AID 624101, 2012 | diaphorase/resazurin fluorescence, 60 min | 70,000 compounds, 0.18% hits | inhibition, % at 10 µM; in the data active = inhibition above about 34%; inconclusive = no clear call, values can overlap the other calls; inactive = below about 11%
Target sequence (O75874 whole entry R132H): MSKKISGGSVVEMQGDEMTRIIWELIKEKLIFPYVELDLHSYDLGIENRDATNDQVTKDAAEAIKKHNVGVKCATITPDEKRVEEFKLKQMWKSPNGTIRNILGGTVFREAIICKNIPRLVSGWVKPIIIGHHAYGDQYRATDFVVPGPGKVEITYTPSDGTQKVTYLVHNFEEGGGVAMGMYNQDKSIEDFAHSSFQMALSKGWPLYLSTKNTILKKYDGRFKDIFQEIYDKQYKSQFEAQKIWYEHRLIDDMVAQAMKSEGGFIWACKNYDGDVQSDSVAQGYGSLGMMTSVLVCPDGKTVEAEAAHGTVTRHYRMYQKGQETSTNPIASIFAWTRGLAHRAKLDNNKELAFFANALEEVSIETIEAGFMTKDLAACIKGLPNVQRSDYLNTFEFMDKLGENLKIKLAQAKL
T cruzi growth-2 – T. cruzi intracellular proliferation inhibitors, confirmation, cell-based, NIH3T3 host, beta-gal parasite, luminescence, cherry-pick; AID 651739, 2012; inhibition, % at 8.35 µM; shares compounds with T cruzi growth-1; T. cruzi beta-gal in NIH3T3, GalScreen luminescence, 90 h; 5,600 compounds, 72% hits;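 active = mean replicate inhibition above about 95% and at least 55% of replicates individually reaching it, limit read from the data; inconclusive = only one of the two criteria is met; inactive = neither criterion is met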
T cruzi growth-3 – inhibitors of intracellular T. cruzi replication, confirmation, NIH3T3 host cells, beta-gal parasites, cherry-pick, set 2; T. cruzi beta-gal in NIH3T3, GalScreen luminescence, 90 h; shares compounds with T cruzi growth-1; inhibition, % at 2.09 µM; 5,600 compounds, 21% hits; AID 651740, 2012;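 active = mean inhibition above about 95%, with at least 55% of replicates also reaching it, limit read from the data; inconclusive = meets just one of the two conditions; inactive = meets neither condition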
3T3 cytotox – cytotoxicity in mouse NIH/3T3 fibroblasts, confirmation, cytotoxicity control for T. cruzi proliferation inhibitor project, cell-based, cherry-pick, single point; 5,600 compounds, 14% hits; NIH/3T3 viability, CellTiter-Glo ATP luminescence, 90 h; shares compounds with T cruzi growth-1; cytotoxicity (signal decrease), % at 8.35 µM;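 active = mean signal decrease across replicates above about 35% based on untreated-well scatter, with enough replicates individually passing, limit read from the data; inconclusive = no rule stated though some were filed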
NIH3T3 tox 2 – NIH/3T3 fibroblast cytotoxicity, confirmation, cytotoxicity control, cell-based, cherry-pick, single point, set 2; 5,600 compounds, 56% hits; inhibition, % at 24.9 µM; AID 651744, 2012; NIH/3T3 viability, CellTiter-Glo ATP luminescence, 90 h; shares compounds with T cruzi growth-1;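 active = mean loss of cell viability signal at or above a set limit, and enough replicates individually reaching it; inconclusive = meets only the mean limit or only the replicate share; inactive = meets neither condition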
Hits are given with their value; . = inactive; ? = inconclusive; / = no result shown; + = active, no number.

SMILES | Pf Dd2 inh | GASC1 inh | T cruzi growth-1 | IDH1 mut inh | T cruzi growth-2 | T cruzi growth-3 | 3T3 cytotox | NIH3T3 tox 2
C[C@H](CO)N1C[C@H](C)[C@H](CN(C)C(=O)C2CC2)Oc2cc(C#CCN(C)C)ccc2S1(=O)=O | . | . | 95 | . | 109 | . | . | .
Cc1ccc(O)c(NC(=O)c2nc3ncccn3n2)c1 | / | / | / | . | / | / | / | /
CNC[C@H]1Oc2cc(C#CCC3CCCC3)ccc2S(=O)(=O)N([C@H](C)CO)C[C@@H]1C | . | . | ? | . | 99.2 | . | . | 106.4
CCc1csc(N2[C@H](C#N)[C@H](c3ccc(-c4ccc(F)cc4)cc3)[C@@H]2CO)n1 | . | . | 102.0 | / | 100.6 | 109.9 | . | 36.9
Cc1ccccc1-c1nc(SCC(=O)Nc2sc3c(c2C#N)CCCC3)n[nH]1 | / | / | / | . | / | / | / | /
COc1ccc(NC(=O)CSc2nc3ccc([N+](=O)[O-])cc3s2)cc1Cl | / | / | / | . | / | / | / | /
C[C@H]1CN([C@@H](C)CO)S(=O)(=O)c2ccc(C#CCN(C)C)cc2O[C@H]1CN(C)C(=O)C1CC1 | . | . | . | / | / | / | / | /
C[C@@H]1CN([C@H](C)CO)S(=O)(=O)c2ccc(C3=CCCC3)cc2O[C@H]1CN(C)Cc1ccncc1 | . | . | 115.0 | . | 98.2 | 104.3 | 68.1 | 76.0
COC(=O)C(O)(c1ccc(NC(=S)NC(=O)c2ccc(Cl)cc2Cl)c(OC)c1)C(F)(F)F (configuration not stated) | / | / | / | . | / | / | / | /
C[C@@H]1CN([C@H](C)CO)C(=O)c2cccc(NC(=O)Nc3ccccc3)c2O[C@H]1CN(C)Cc1ccc(C(F)(F)F)cc1 | . | . | . | . | / | / | / | /
C[C@@H]1CN([C@@H](C)CO)C(=O)c2cc(N(C)C)ccc2O[C@@H](C)CCCCO[C@@H]1CN(C)S(C)(=O)=O | / | . | . | / | / | / | / | /
COc1ccc(NC(=O)Nc2ccc3c(c2)C(=O)N([C@@H](C)CO)C[C@@H](C)[C@H](CN(C)Cc2ccc(C(F)(F)F)cc2)O3)cc1 | . | . | 111 | . | 104 | . | ? | 97
C[C@@H]1CCCCO[C@@H](CN(C)C(=O)Nc2ccc(C(F)(F)F)cc2)[C@@H](C)CN([C@@H](C)CO)C(=O)c2cc(N(C)C)ccc2O1 | . | . | 100 | . | 111 | . | . | .
CC(C)CC#Cc1ccc2c(c1)O[C@@H](CN(C)Cc1ccccc1)[C@@H](C)CN([C@H](C)CO)S2(=O)=O | . | . | . | . | / | / | / | /
Cc1ccccc1-c1ccc2c(c1)O[C@H](CN(C)Cc1ccncc1)[C@H](C)CN([C@H](C)CO)S2(=O)=O | . | . | . | . | / | / | / | /
C[C@@H]1CCCCO[C@@H](CN(C)Cc2ccc(Cl)c(Cl)c2)[C@@H](C)CN([C@H](C)CO)C(=O)c2cc(NC(=O)CCC(F)(F)F)ccc2O1 | . | / | ? | / | 108 | . | . | .
CC=Cc1ccc2n(c1=O)C[C@@H]1[C@@H](CO)[C@H](C(=O)NCCCN(C)C)[C@H]2N1C(=O)c1ccccc1F (mixture of isomers) | / | . | + | / | . | . | . | .
C[C@@H]1CN([C@H](C)CO)C(=O)c2cccc(NC(=O)c3nc4ccccc4s3)c2O[C@H]1CN(C)Cc1ccc(C(=O)Nc2ccccc2N)cc1 | -92 | . | 104 | / | 108 | . | . | 33
CC(C)CC#Cc1ccc2c(c1)O[C@@H](CN(C)C(=O)c1ccccc1F)[C@@H](C)CN([C@H](C)CO)S2(=O)=O | . | . | 99 | . | . | . | . | 103
CN(C)Cc1cn(CC[C@@H]2CC[C@H](NS(=O)(=O)c3ccccc3)[C@H](CO)O2)nn1 | / | . | / | . | / | / | / | /
COc1cccc(-c2ccc([C@H]3[C@H](C#N)N(C(=O)Cc4ccncc4)[C@H]3CO)cc2)c1 | ? | . | ? | / | 102 | . | . | 52
CCN(CC(=O)Nc1ccc2c(c1)OCCO2)S(=O)(=O)c1ccc(Cl)cc1 | / | / | / | . | / | / | / | /
COC(=O)C[C@H]1CC[C@@H]2[C@H](COc3ccc(NS(=O)(=O)c4cccc(F)c4)cc3C(=O)N2C)O1 | . | . | 105 | / | . | . | . | .
COCC#Cc1ccc2c(c1)O[C@H](CN(C)CC1CCCC1)[C@@H](C)CN([C@H](C)CO)S2(=O)=O | . | . | ? | . | 98.9 | . | . | 50.1
C[C@@H]1CCCCO[C@@H](CN(C)Cc2ccncc2)[C@H](C)CN([C@H](C)CO)C(=O)c2cc(NC(=O)Nc3cccc4ccccc34)ccc2O1 | . | . | 98 | . | 108 | . | . | .
SMILES | Pf Dd2 inh | GASC1 inh | T cruzi growth-1 | IDH1 mut inh | T cruzi growth-2 | T cruzi growth-3 | 3T3 cytotox | NIH3T3 tox 2
CCCC#Cc1ccc2c(c1)O[C@@H](CN(C)C(=O)c1ccccc1F)[C@H](C)CN([C@@H](C)CO)S2(=O)=O | -81 | . | 112 | . | 104 | . | . | 85
CCCOc1ccc(Oc2nc(NCC)nc(OC)n2)nn1 | / | / | / | . | / | / | / | /
Cc1nn(CC(O)COc2ccc3ccccc3c2)c(C)c1Br (configuration not stated) | / | / | / | . | / | / | / | /
O=C(CC1NCCNC1=O)Nc1cccc(Cl)c1Cl (configuration not stated) | / | / | / | . | / | / | / | /
CCCC#Cc1ccc2c(c1)O[C@@H](CN(C)C(=O)NCCC)[C@H](C)CN([C@H](C)CO)S2(=O)=O | . | . | . | . | / | / | / | /
COc1ccc(S(=O)(=O)N(C)C[C@@H]2Oc3cc(C#CC4CC4)ccc3S(=O)(=O)N([C@@H](C)CO)C[C@@H]2C)cc1 | . | . | 110 | / | 104 | 101 | . | 27
O=C(CN(c1ccc(F)cc1)S(=O)(=O)c1ccc2c(c1)OCCO2)N1CCc2ccccc2C1 | / | / | / | . | / | / | / | /
CN1c2ccc(-c3ccc(C#N)cc3)cc2[C@@H]2[C@@H](CCN2C(=O)c2cccc(F)c2)[C@H]1CO | . | . | ? | / | 109.6 | 103.1 | . | 81.5
